Values after ≈ are worked out from the molar mass of the structure shown.
Legend:
Cryptococcus neoformans = assay: In-vitro minimum inhibitory concentration against the growth of Cryptococcus neoformans; type: functional
Method in brief: (§1)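 Broth microdilution following NCCLS, run in 96-well plates with RPMI 1640 medium buffered with MOPS. The MIC was the endpoint against each fungal isolate.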

Candida albicans = assay: In-vitro minimum inhibitory concentration against the growth of Candida albicans; type: functional; method in brief: as §1
Trichophyton benhamiae = assay: In-vitro minimum inhibitory concentration against the growth of Trichophyton mentagrophytes; type: functional, Trichophyton mentagraphytes; method in brief: as §1
Escherichia coli = assay: In-vitro minimum inhibitory concentration against the growth of Escherichia coli; type: functional
Method in brief: (§2)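 Broth microdilution following NCCLS against each bacterial strain, with the MIC taken as the endpoint.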

Aspergillus fumigatus = assay: In-vitro minimum inhibitory concentration against the growth of Aspergillus fumigatus; type: functional; method in brief: as §1
Enterococcus faecalis = assay: In-vitro minimum inhibitory concentration against the growth of Streptococcus faecalis; type: functional; method in brief: as §2
Sporothrix schenckii = assay: In-vitro minimum inhibitory concentration against the growth of Sporothrix schenckii; type: functional; method in brief: as §1
Pseudomonas aeruginosa = assay: In-vitro minimum inhibitory concentration against the growth of Pseudomonas aeruginosa; type: functional; method in brief: as §2
Klebsiella pneumoniae = assay: In-vitro minimum inhibitory concentration against the growth of Klebsiella pneumoniae; type: functional; method in brief: as §2
Candida parapsilosis = assay: In-vitro minimum inhibitory concentration against the growth of Candida parapsilosis (ATCC 22019); type: functional; conditions: Lodderomyces parapsilosis; method in brief: as §1
Staphylococcus aureus = assay: In-vitro minimum inhibitory concentration against the growth of Staphylococcus aureus; type: functional; method in brief: as §2
Rattus norvegicus [1] = assay: Anticancer activity against Walker 256 carcinosarcoma in rats at a dose of 50 mg/kg [Inactive]; type: functional
Rattus norvegicus [2] = assay: Anticancer activity against Walker 256 carcinosarcoma in rats at a dose of 10 mg/kg [Active]; type: functional

Compound	MIC (Cryptococcus neoformans) [µg/mL]	MIC (Candida albicans) [µg/mL]	MIC (Trichophyton benhamiae) [µg/mL]	MIC (Escherichia coli) [µg/mL]	MIC (Aspergillus fumigatus) [µg/mL]	MIC (Enterococcus faecalis) [µg/mL]	MIC (Sporothrix schenckii) [µg/mL]	MIC (Pseudomonas aeruginosa) [µg/mL]	MIC (Klebsiella pneumoniae) [µg/mL]	MIC (Candida parapsilosis) [µg/mL]	MIC (Staphylococcus aureus) [µg/mL]	T/C (Rattus norvegicus [1]) [%]	T/C (Rattus norvegicus [2]) [%]
C[C@@H]1[C@H](O)[C@@H](C)/C=C/C=C/C=C/C=C/C=C/C=C/C=C/[C@H](O[C@@H]2O[C@H](C)[C@@H](O)[C@H](N)[C@@H]2O)C[C@@H]2O[C@](O)(C[C@@H](O)C[C@@H](O)[C@H](O)CC[C@@H](O)C[C@@H](O)CC(=O)O[C@H]1C)C[C@H](O)[C@H]2C(=O)O [AMPHOTERICIN B]	0.78 (≈ 0.844 µM)	0.39 (≈ 0.422 µM)	1.56 (≈ 1.69 µM)										
C=CCNC(=O)c1[nH]nc2c1C(=O)c1ccccc1C2=O	> 50	> 50	> 50	12.5 (≈ 44.4 µM)	> 50	> 50	> 50	> 50	12.5 (≈ 44.4 µM)	> 50	> 50		
O=C1c2ccccc2C(=O)c2[nH]ncc21												115	
NYSTATIN	3.5	7.8					13.2						
O=C1C=CC(=O)c2c(O)ccc(O)c21 [NAPHTHAZALIN]													37
OC(Cn1cncn1)(Cn1cncn1)c1ccc(F)cc1F [FLUCONAZOLE]	1 (≈ 3.27 µM)	1 (≈ 3.27 µM)	0.5 (≈ 1.63 µM)		2 (≈ 6.53 µM)		2 (≈ 6.53 µM)			2 (≈ 6.53 µM)			
Clc1ccc(COC(Cn2ccnc2)c2ccc(Cl)cc2Cl)c(Cl)c1 (stereo not given) [MICONAZOLE]	12.5 (≈ 30 µM)	25 (≈ 60.1 µM)	< 0.78		12.5 (≈ 30 µM)								
CCOC(=O)c1[nH]nc2c(O)c3ccccc3c(O)c12	6.25 (≈ 23 µM)	6.25 (≈ 23 µM)	25 (≈ 91.8 µM)	6.25 (≈ 23 µM)	25 (≈ 91.8 µM)	25 (≈ 91.8 µM)	50 (≈ 184 µM)	> 50	6.25 (≈ 23 µM)	12.5 (≈ 45.9 µM)	25 (≈ 91.8 µM)		
NNC(=O)c1[nH]nc2c1C(=O)c1ccccc1C2=O	> 50	> 50	> 50	> 50	> 50	> 50	> 50	> 50	> 50	> 50	> 50		
GENTAMICIN								0.78	0.39		0.78		
CNC(=O)c1[nH]nc2c1C(=O)c1ccccc1C2=O	> 50	> 50	> 50	> 50	> 50	> 50	> 50	> 50	25 (≈ 97.9 µM)	50 (≈ 196 µM)	> 50		
O=C1c2ccccc2C(=O)c2c1n[nH]c2C(=O)NNc1ccccc1	> 50	> 50	> 50	> 50	> 50	25 (≈ 75.2 µM)	> 50	> 50	12.5 (≈ 37.6 µM)	> 50	> 50		
CCCCNC(=O)c1[nH]nc2c1C(=O)c1ccccc1C2=O	> 50	> 50	> 50	> 50	> 50	> 50	> 50	> 50	> 50	> 50	> 50		
O=C1c2ccccc2C(=O)c2c1n[nH]c2C(=O)NCCO	> 50	> 50	> 50	25 (≈ 87.6 µM)	> 50	> 50	> 50	> 50	25 (≈ 87.6 µM)	> 50	> 50		
NNC(=O)c1[nH]nc2c(O)c3ccccc3c(O)c12	25 (≈ 96.8 µM)	25 (≈ 96.8 µM)	> 50	> 50	> 50	> 50	> 50	> 50	> 50	> 50	> 50		
NC[C@H]1O[C@H](O[C@H]2[C@H](O)[C@@H](O[C@H]3O[C@H](CO)[C@@H](O)[C@H](N)[C@H]3O)[C@H](N)C[C@@H]2N)[C@H](O)[C@@H](O)[C@@H]1O [KANAMYCIN]				16 (≈ 33 µM)				> 128	32 (≈ 66 µM)		2 (≈ 4.13 µM)		
CCOC(=O)c1[nH]nc2c1C(=O)c1ccccc1C2=O	> 50	> 50	> 50	25 (≈ 92.5 µM)	> 50	12.5 (≈ 46.3 µM)	> 50	> 50	12.5 (≈ 46.3 µM)	> 50	25 (≈ 92.5 µM)		
O=C(NNc1ccc([N+](=O)[O-])cc1[N+](=O)[O-])c1[nH]nc2c(O)c3ccccc3c(O)c12	> 50	25 (≈ 58.9 µM)	> 50	> 50	> 50	> 50	> 50	> 50	> 50	> 50	> 50		
